Test results as given in ChEMBL document CHEMBL1147356, “Structure and stereochemistry of pectinolides A-C, novel antimicrobial and cytotoxic 5,6-dihydro-alpha-pyrones from Hyptis pectinata” (1993).
≈ marks a conversion by molar mass, not a printed value. Calls of active or inactive are those of the source. The calls are words filed in the database; no cut-off is given here.

Experiments:
Staphylococcus aureus [1] = assay: Antibacterial activity against Staphylococcus aureus ATCC 6538 after overnight incubation at 37 degC by twofold serial dilution technique; format: functional
Summary of the method: (§1)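 Twofold broth dilution MIC. Sample at 1 mg/ml in MeOH-H2O (1:1), 0.5 ml added to 4.5 ml nutrient broth, then doubling dilutions from 100 to 0.2 μg/ml. Each tube inoculated to 10⁶ organisms/ml final. Duplicate per organism, with solvent and streptomycin control broths.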

Bacillus subtilis [2] = assay: Antibacterial activity against Bacillus subtilis ATCC 6633 at 1 mg/ml after 24 hrs at 37 degC by agar hole-plate diffusion assay; format: functional; details: ATCC 6633, 24 h, read-out: IZ
Summary of the method: (§2)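 Agar hole-plate diffusion. Agar plates (15 ml) seeded with 1 ml overnight broth culture (10⁶ bacteria/ml); 11 mm holes filled with 100 μl of pure compound at 1 mg/ml. Streptomycin sulfate (1 mg/ml) as positive control. Duplicate per organism, 24 h at 37°. Inhibition zone diameters measured.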

Escherichia coli [3] = assay: Antibacterial activity against Escherichia coli ATCC 8739 by agar diffusion technique; format: functional
Staphylococcus aureus [4] = assay: Antibacterial activity against Staphylococcus aureus ATCC 6538 at 1 mg/ml after 24 hrs at 37 degC by agar hole-plate diffusion assay; format: functional; details: ATCC 6538, 24 h, read-out: IZ; summary of the method: as §2
Pseudomonas aeruginosa [5] = assay: Antibacterial activity against Pseudomonas aeruginosa ATCC 9027 at < 100 ug/ml after 24 hrs at 37 degC by agar hole-plate diffusion assay; format: functional, organism-based
Candida albicans [6] = assay: Antifungal activity against Candida albicans ATCC 10231 by agar diffusion technique; format: functional
Pseudomonas aeruginosa [7] = assay: Antibacterial activity against Pseudomonas aeruginosa ATCC 9027 by agar diffusion technique; format: functional
Candida albicans [8] = assay: Antifungal activity against Candida albicans ATCC 10231 at < 100 ug/ml after 24 hrs at 25 degC by agar hole-plate diffusion assay; format: functional, organism-based
Bacillus subtilis [9] = assay: Antibacterial activity against Bacillus subtilis ATCC 6633 after overnight incubation at 37 degC by twofold serial dilution technique; format: functional; summary of the method: as §1
Escherichia coli [10] = assay: Antibacterial activity against Escherichia coli ATCC 8739 at < 100 ug/ml after 24 hrs at 37 degC by agar hole-plate diffusion assay; format: functional, organism-based
HT-1080 = assay: Cytotoxicity against human HT1080 cells after 48 hrs by sulforhodamine B assay; format: functional; details: HT-1080, 48 h, read-out: ED50 (the source's name)
Summary of the method: (§3)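 Log-phase cells exposed to five concentrations (20.0–0.032 μg/ml) of sample in DMSO for 48 h at 37°, 5% CO₂, 100% humidity. Cell quantity per well determined by sulforhodamine B staining; ED50 reported.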

[11] = Cytotoxicity against vinblastine-resistant human KBV1 cells after 72 hrs by sulforhodamine B assay; format: functional; details: KB-V1, 72 h, read-out: ED50 (the source's name)
Summary of the method: (§4)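 Log-phase cells treated with five sample concentrations (20.0–0.032 μg/ml) in DMSO for 72 h at 37°, 5% CO₂, 100% humidity. Sulforhodamine B staining quantified cells per well; results given as ED50.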

[12] = Cytotoxicity against human LUC1 cells after 48 hrs by sulforhodamine B assay; format: functional; details: LUC1, 48 h, read-out: ED50 (the source's name); summary of the method: as §3
SK-MEL-2 = assay: Cytotoxicity against human SK-MEL-2 cells after 72 hrs by sulforhodamine B assay; format: functional; details: SK-MEL-2, 72 h, read-out: ED50 (the source's name); summary of the method: as §4
KB = assay: Cytotoxicity against human KB cells after 72 hrs by sulforhodamine B assay; format: functional; details: read-out: ED50 (the source's name); summary of the method: as §4
ZR-75-1 = assay: Cytotoxicity against human ZR-75-1 cells after 72 hrs by sulforhodamine B assay; format: functional; details: ZR-75-1, 72 h, read-out: ED50 (the source's name); summary of the method: as §4
Bacillus subtilis [13] = assay: Antibacterial activity against Bacillus subtilis ATCC 6633 at < 100 ug/ml after 24 hrs at 37 degC by agar hole-plate diffusion assay; format: functional, organism-based
A-431 = assay: Cytotoxicity against human A431 cells after 72 hrs by sulforhodamine B assay; format: functional; details: A-431, 72 h, read-out: ED50 (the source's name); summary of the method: as §4
LNCaP = assay: Cytotoxicity against human LNCAP cells after 72 hrs by sulforhodamine B assay; format: functional; details: read-out: ED50 (the source's name); summary of the method: as §4
P388 = assay: Cytotoxicity against mouse P388 cells after 48 hrs by sulforhodamine B assay; format: functional; details: P388, 48 h, read-out: ED50 (the source's name); summary of the method: as §3
[14] = Cytotoxicity against human BC1 cells after 72 hrs by sulforhodamine B assay; format: functional; details: BC1, 72 h, read-out: ED50 (the source's name); summary of the method: as §4
Staphylococcus aureus [15] = assay: Antibacterial activity against Staphylococcus aureus ATCC 6538 at < 100 ug/ml after 24 hrs at 37 degC by agar hole-plate diffusion assay; format: functional, organism-based
[16] = Cytotoxicity against human Col2 cells after 72 hrs by sulforhodamine B assay; details: Col2, 72 h, read-out: ED50 (the source's name)

Compound	MIC (Staphylococcus aureus [1]) [µg/mL]	zone of inhibition at 1000 µg/mL (Bacillus subtilis [2]) [mm]	MIC (Escherichia coli [3]) [µg/mL]	zone of inhibition at 1000 µg/mL (Staphylococcus aureus [4]) [mm]	Activity (Pseudomonas aeruginosa [5])	MIC (Candida albicans [6]) [µg/mL]	MIC (Pseudomonas aeruginosa [7]) [µg/mL]	Activity (Candida albicans [8])	MIC (Bacillus subtilis [9]) [µg/mL]	Activity (Escherichia coli [10])	EC50 (HT-1080) [µg/mL]	EC50 [11] [µg/mL]	EC50 [12] [µg/mL]	EC50 (SK-MEL-2) [µg/mL]	EC50 (KB) [µg/mL]	EC50 (ZR-75-1) [µg/mL]	EC50 (A-431) [µg/mL]	EC50 (LNCaP) [µg/mL]	EC50 (P388) [µg/mL]	EC50 [14] [µg/mL]	further results
CCCC[C@H](OC(=O)CCl)[C@@H](OC(C)=O)[C@H](OC(C)=O)[C@@H]1OC(=O)C=C[C@@H]1OC(C)=O	75 (≈ 162 µM)	7	300 (≈ 648 µM)	5	inactive	200 (≈ 432 µM)	300 (≈ 648 µM)	inactive	50 (≈ 108 µM)	inactive	–	–	–	–	–	–	–	–	–	–	–
CCCC[C@@H](/C=C\[C@@H]1OC(=O)C[C@@H](OC)[C@@H]1O)OC(C)=O	> 100	–	> 500	–	inactive	> 500	> 500	inactive	> 100	inactive	> 20	> 20	> 20	> 20	> 20	> 20	> 20	> 20	> 5	> 20	Activity (Bacillus subtilis [13]): inactive
CC(=O)O[C@@H](C)[C@@H](/C=C/[C@@H]1O[C@@H]1[C@H]1CC=CC(=O)O1)OC(C)=O	–	–	–	–	–	–	–	–	–	–	5.7 (≈ 17.6 µM)	3.4 (≈ 10.5 µM)	3.3 (≈ 10.2 µM)	4.1 (≈ 12.6 µM)	2.9 (≈ 8.94 µM)	4.7 (≈ 14.5 µM)	1.9 (≈ 5.86 µM)	1.8 (≈ 5.55 µM)	0.4 (≈ 1.23 µM)	4.8 (≈ 14.8 µM)	Activity (Bacillus subtilis [13]): inactive; Activity (Staphylococcus aureus [15]): inactive
CCCC[C@H](OC(C)=O)[C@@H](O)[C@H](O)[C@@H]1OC(=O)C=C[C@@H]1OC(C)=O	75 (≈ 218 µM)	7	300 (≈ 871 µM)	4	inactive	200 (≈ 581 µM)	300 (≈ 871 µM)	inactive	50 (≈ 145 µM)	inactive	6.7 (≈ 19.5 µM)	> 20	8.8 (≈ 25.6 µM)	6 (≈ 17.4 µM)	5.9 (≈ 17.1 µM)	6.2 (≈ 18 µM)	4.5 (≈ 13.1 µM)	4.5 (≈ 13.1 µM)	0.5 (≈ 1.45 µM)	9.9 (≈ 28.7 µM)	EC50 [16]: 5.1 µg/mL (≈ 14.8 µM)
CCCC[C@H](OC(C)=O)[C@@H](OC(C)=O)[C@H](OC(C)=O)[C@@H]1OC(=O)C=C[C@@H]1OC(C)=O	100 (≈ 233 µM)	5	300 (≈ 700 µM)	4	inactive	500 (≈ 1170 µM)	200 (≈ 467 µM)	inactive	50 (≈ 117 µM)	inactive	8.4 (≈ 19.6 µM)	6.3 (≈ 14.7 µM)	7.6 (≈ 17.7 µM)	4.5 (≈ 10.5 µM)	4.4 (≈ 10.3 µM)	7.8 (≈ 18.2 µM)	2.6 (≈ 6.07 µM)	1.9 (≈ 4.43 µM)	0.4 (≈ 0.934 µM)	7 (≈ 16.3 µM)	–
CCCC[C@@H](/C=C\[C@@H]1OC(=O)C=C[C@@H]1OC(C)=O)OC(C)=O [PECTINOLIDE A]	12.5 (≈ 40.3 µM)	10	200 (≈ 644 µM)	8	inactive	250 (≈ 806 µM)	200 (≈ 644 µM)	inactive	6.25 (≈ 20.1 µM)	inactive	1.7 (≈ 5.48 µM)	1.8 (≈ 5.8 µM)	0.9 (≈ 2.9 µM)	0.7 (≈ 2.26 µM)	1.8 (≈ 5.8 µM)	3.6 (≈ 11.6 µM)	1.4 (≈ 4.51 µM)	0.7 (≈ 2.26 µM)	0.9 (≈ 2.9 µM)	1 (≈ 3.22 µM)	EC50 [16]: 1 µg/mL (≈ 3.22 µM)
CCCC[C@H](O)/C=C\[C@@H]1OC(=O)C=C[C@@H]1OC(C)=O [PECTINOLIDE B]	100 (≈ 373 µM)	6	300 (≈ 1120 µM)	4	inactive	300 (≈ 1120 µM)	300 (≈ 1120 µM)	inactive	25 (≈ 93.2 µM)	inactive	2.3 (≈ 8.57 µM)	2 (≈ 7.45 µM)	3.8 (≈ 14.2 µM)	2.2 (≈ 8.2 µM)	1.4 (≈ 5.22 µM)	1.6 (≈ 5.96 µM)	0.6 (≈ 2.24 µM)	0.9 (≈ 3.35 µM)	0.1 (≈ 0.373 µM)	2.5 (≈ 9.32 µM)	EC50 [16]: 1.1 µg/mL (≈ 4.1 µM)
CCCC[C@@H](/C=C\[C@@H]1OC(=O)C=C[C@@H]1O)OC(C)=O [PECTINOLIDE C]	100 (≈ 373 µM)	8	> 500	4	inactive	> 500	> 500	inactive	12.5 (≈ 46.6 µM)	inactive	1.8 (≈ 6.71 µM)	3.2 (≈ 11.9 µM)	2.3 (≈ 8.57 µM)	3.3 (≈ 12.3 µM)	1.7 (≈ 6.34 µM)	1.9 (≈ 7.08 µM)	0.8 (≈ 2.98 µM)	0.8 (≈ 2.98 µM)	2.2 (≈ 8.2 µM)	2 (≈ 7.45 µM)	EC50 [16]: 1.6 µg/mL (≈ 5.96 µM)
CN[C@@H]1[C@H](O[C@H]2[C@H](O[C@H]3[C@H](O)[C@@H](O)[C@H](N=C(N)N)[C@@H](O)[C@@H]3N=C(N)N)O[C@@H](C)[C@]2(O)C=O)O[C@@H](CO)[C@H](O)[C@H]1O.CN[C@@H]1[C@H](O[C@H]2[C@H](O[C@H]3[C@H](O)[C@@H](O)[C@H](N=C(N)N)[C@@H](O)[C@@H]3N=C(N)N)O[C@@H](C)[C@]2(O)C=O)O[C@@H](CO)[C@H](O)[C@H]1O.O=S(=O)(O)O.O=S(=O)(O)O.O=S(=O)(O)O [STREPTOMYCIN SULFATE]	6.25	13	–	9	–	–	–	–	3.12	–	–	–	–	–	–	–	–	–	–	–	–
NYSTATIN	–	–	–	–	–	–	–	–	–	–	–	–	–	–	–	–	–	–	–	–	inhibition zone (IZ) (Candida albicans [8]): 7 mm
